Source: publication PMC9810488 (Translational and Clinical Pharmacology, 2022)
Where two headings read alike, the source gives them in different places.

Key:
[1] = assay type: in vivo, human; settings: sitagliptin 100 mg single oral dose, plasma
Procedure, shortened: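 Healthy Korean adults (≥19 years, BMI 18.0–30.0 kg/m2) took a single 100 mg oral tablet with 150 mL water in randomized periods, washout ≥7 days. Heparinized blood was drawn predose and 15 min–48 h postdose, centrifuged 3,000 rpm, 10 min, 4°C, and plasma stored at −70°C. Assay was LC-MS/MS, positive-ion ESI. Noncompartmental: Cmax observed, AUCinf by linear-up log-down trapezoidal rule. ABCB1 genotyped by TaqMan allelic discrimination.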

[2] = cited from earlier work
[3] = cited from earlier work; remark: listed apart in the source

N[C@@H](CC(=O)N1CCn2c(nnc2C(F)(F)F)C1)Cc1cc(F)c(F)cc1F [Sitagliptin]
Sitagliptin AUCinf ([1]; ABCB1 C1236T CC+CT (n=72)): 3,504.78 ± 655.77 ng*h/mL
Sitagliptin Cmax ([1]; ABCB1 C1236T CT+TT (n=81)): 456.01 ± 123.74 ng/mL
Sitagliptin AUCinf ([1]; ABCB1 C3435T CC (n=49)): 3,530.20 ± 669.78 ng*h/mL
Sitagliptin AUCinf ([1]; ABCB1 C3435T CC+CT (n=91)): 3,484.02 ± 630.25 ng*h/mL
Sitagliptin Cmax ([1]; ABCB1 C3435T CT (n=42)): 454.26 ± 136.79 ng/mL
Sitagliptin Cmax ([1]; ABCB1 C3435T CT+TT (n=51)): 457.53 ± 130.73 ng/mL
Sitagliptin AUCinf ([1]; ABCB1 C3435T TT (n=9)): 3,528.50 ± 564.05 ng*h/mL
Sitagliptin AUCinf ([1]; ABCB1 G2677T/A AA (n=2)): 3,481.41 ng*h/mL
Sitagliptin AUCinf ([1]; ABCB1 G2677T/A AT+GA (n=37)): 3,501.79 ± 714.08 ng*h/mL
Sitagliptin Cmax ([1]; ABCB1 G2677T/A AT+GA (n=37)): 457.90 ± 98.21 ng/mL
Sitagliptin AUCinf ([1]; ABCB1 G2677T/A AT+GT (n=44)): 3,475.54 ± 576.82 ng*h/mL
Sitagliptin Cmax ([1]; ABCB1 G2677T/A AT+GT (n=44)): 457.31 ± 142.79 ng/mL
Sitagliptin AUCinf ([1]; ABCB1 G2677T/A GA (n=20)): 3,679.91 ± 852.18 ng*h/mL
Sitagliptin AUCinf ([1]; ABCB1 G2677T/A GA+GT (n=47)): 3,628.80 ± 723.63 ng*h/mL
Sitagliptin AUCinf ([1]; ABCB1 G2677T/A TT (n=9)): 3,477.17 ± 596.14 ng*h/mL
drug eliminated as unchanged compound in the urine [2]: over 80%

C[C@H]1O[C@@H](O[C@H]2[C@@H](O)C[C@H](O[C@H]3[C@@H](O)C[C@H](O[C@H]4CC[C@@]5(C)[C@H](CC[C@@H]6[C@@H]5C[C@@H](O)[C@]5(C)[C@@H](C7=CC(=O)OC7)CC[C@]65O)C4)O[C@@H]3C)O[C@@H]2C)C[C@H](O)[C@@H]1O [digoxin]
digoxin concentrations higher in 3435TT homozygous subjects than in CC and CT subjects ([3]; 34 Caucasian subjects): 20%
lower AUC for digoxin in 3435 TT genotype than in CC and CT genotypes ([3]; Japanese study, 114 subjects): 20%
relationship between C3435T SNP and digoxin concentrations ([3]; single digoxin dose): no relationship
